According to ChEMBL document CHEMBL2346536, “Biscatecholate-monohydroxamate mixed ligand siderophore-carbacephalosporin conjugates are selective sideromycin antibiotics that target Acinetobacter baumannii” (2013):
In brackets after ≈: the same amount, converted by molar mass. Activity calls are given as the source filed them. No cut-off for these calls is given here.

How the values were obtained:
Escherichia coli = experiment: Antibacterial activity against Escherichia coli ATCC 25922 after 18 hrs by broth microdilution method; type: functional; conditions: ATCC 25922, 18 h
Procedure, shortened: (§1)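 Broth microdilution MICs per CLSI guidelines, read by visual end point; each compound tested in triplicate.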

Klebsiella aerogenes = experiment: Antibacterial activity against Enterobacter aerogenes ATCC 35029 after 18 hrs by broth microdilution method; type: functional; conditions: ATCC 35029, 18 h; procedure, shortened: as §1
Staphylococcus aureus [1] = experiment: Antibacterial activity against Staphylococcus aureus SG 511 after 18 hrs by broth microdilution method; type: functional; conditions: SG 511, 18 h; procedure, shortened: as §1
Enterococcus faecium = experiment: Antibacterial activity against Enterococcus faecium NCTC 7171 after 18 hrs by broth microdilution method; type: functional; conditions: NCTC 7171, 18 h; procedure, shortened: as §1
Klebsiella pneumoniae = experiment: Antibacterial activity against Klebsiella pneumoniae ATCC 700603 after 18 hrs by broth microdilution method; type: functional; conditions: ATCC 700603, 18 h; procedure, shortened: as §1
Acinetobacter baumannii [2] = experiment: Antibacterial activity against Acinetobacter baumannii ATCC 17961 after 18 hrs by broth microdilution method; type: functional; conditions: ATCC 17961, 18 h; procedure, shortened: as §1
Pseudomonas aeruginosa = experiment: Antibacterial activity against Pseudomonas aeruginosa ATCC 27853 after 18 hrs by broth microdilution method; type: functional; conditions: ATCC 27853, 18 h; procedure, shortened: as §1
Staphylococcus aureus [3] = experiment: Antibacterial activity against Staphylococcus aureus SG 511 in Fe(3)-deficient Mueller-Hinton no.2 broth media after 18 hrs by broth microdilution method; type: functional; conditions: SG 511, 18 h
Procedure, shortened: (§2)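 CLSI broth microdilution in cation-adjusted Mueller–Hinton no. 2 broth. The iron-deficient broth contained 100 μM 2,2′-bipyridine and the iron-supplemented broth 100 μM FeCl₃. MIC was read by visual end point, each compound in triplicate.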

Staphylococcus aureus [4] = experiment: Antibacterial activity against Staphylococcus aureus SG 511 in Fe(3)-supplemented Mueller-Hinton no.2 broth media after 18 hrs by broth microdilution method; type: functional; conditions: SG 511, 18 h; procedure, shortened: as §2
Acinetobacter baumannii [5] = experiment: Antibacterial activity against Acinetobacter baumannii ATCC 17961 in Fe(3)-deficient Mueller-Hinton no.2 broth media after 18 hrs by broth microdilution method; type: functional; conditions: ATCC 17961, 18 h; procedure, shortened: as §2
Acinetobacter baumannii [6] = experiment: Antibacterial activity against Acinetobacter baumannii ATCC 17961 in Fe(3)-supplemented Mueller-Hinton no.2 broth media after 18 hrs by broth microdilution method; type: functional; conditions: ATCC 17961, 18 h; procedure, shortened: as §2
Staphylococcus aureus [7] = experiment: Antibacterial activity against Staphylococcus aureus SG 511 in Fe(3)-supplemented Mueller-Hinton no.2 broth media assessed as diameter of growth inhibition zone after 18 to 24 hrs by agar diffusion assay; type: functional, organism-based
Procedure, shortened: (§3)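 Modified Kirby–Bauer agar diffusion on Mueller–Hinton no. 2 agar, made iron-deficient with 100 μM 2,2′-bipyridine or iron-supplemented with 100 μM FeCl₃. Read-out was growth inhibition zone diameter (mm), averaged over three independent trials.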

Staphylococcus aureus [8] = experiment: Antibacterial activity against Staphylococcus aureus SG 511 in Fe(3)-deficient Mueller-Hinton no.2 broth media assessed as diameter of growth inhibition zone after 18 to 24 hrs by agar diffusion assay; type: functional, organism-based; procedure, shortened: as §3
Acinetobacter baumannii [9] = experiment: Antibacterial activity against Acinetobacter baumannii ATCC 17961 in Fe(3)-supplemented Mueller-Hinton no.2 broth media assessed as diameter of growth inhibition zone after 18 to 24 hrs by agar diffusion assay; type: functional; procedure, shortened: as §3
Acinetobacter baumannii [10] = experiment: Antibacterial activity against Acinetobacter baumannii ATCC 17961 in Fe(3)-deficient Mueller-Hinton no.2 broth media assessed as diameter of growth inhibition zone after 18 to 24 hrs by agar diffusion assay; type: functional; procedure, shortened: as §3
Staphylococcus aureus [11] = experiment: Antibacterial activity against Staphylococcus aureus SG 511 at 0.5 mM after 18 to 24 hrs by agar diffusion assay in presence of Fe3-complex of N-[5-(3-{[4-(2,3-Dihydroxy-benzoylamino)-butyl]-[3-(2,3-dihydroxy-benzoylamino)-propyl]-carbamoyl}-propionylamino)-pentyl]-N-hydroxy-succinamic acid; type: functional, organism-based
Procedure, shortened: (§4)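 Paper-strip competition on agar. LB cultures grown 18–24 h were suspended in 0.9% saline at […] (0.5 McFarland), then 0.1 mL was mixed into 34 mL MHII agar + 2,2′-bipyridine at 47 °C. Strips were soaked in 0.5 mM sideromycin or 2.0 mM siderophore (1:10 DMSO:MeOH). Plates ran 37 °C for 18–24 h and were photographed at 48 h.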

Staphylococcus aureus [12] = experiment: Antibacterial activity against Staphylococcus aureus SG 511 at 0.5 mM after 18 to 24 hrs by agar diffusion assay in presence of N-[5-(3-{[4-(2,3-Dihydroxy-benzoylamino)-butyl]-[3-(2,3-dihydroxy-benzoylamino)-propyl]-carbamoyl}-propionylamino)-pentyl]-N-hydroxy-succinamic acid; type: functional, organism-based; procedure, shortened: as §4
Acinetobacter baumannii [13] = experiment: Antibacterial activity against Acinetobacter baumannii ATCC 17961 at 0.5 mM after 18 to 24 hrs by agar diffusion assay in presence of Fe3-complex of N-[5-(3-{[4-(2,3-Dihydroxy-benzoylamino)-butyl]-[3-(2,3-dihydroxy-benzoylamino)-propyl]-carbamoyl}-propionylamino)-pentyl]-N-hydroxy-succinamic acid; type: functional, organism-based; procedure, shortened: as §4
Acinetobacter baumannii [14] = experiment: Antibacterial activity against Acinetobacter baumannii ATCC 17961 at 0.5 mM after 18 to 24 hrs by agar diffusion assay in presence of N-[5-(3-{[4-(2,3-Dihydroxy-benzoylamino)-butyl]-[3-(2,3-dihydroxy-benzoylamino)-propyl]-carbamoyl}-propionylamino)-pentyl]-N-hydroxy-succinamic acid; type: functional, organism-based; procedure, shortened: as §4

| Structure (SMILES) | MIC (Escherichia coli) [µM] | MIC (Klebsiella aerogenes) [µM] | MIC (Staphylococcus aureus [1]) [µM] | MIC (Enterococcus faecium) [µM] | MIC (Klebsiella pneumoniae) [µM] | MIC (Acinetobacter baumannii [2]) [µM] | MIC (Pseudomonas aeruginosa) [µM] | MIC (Staphylococcus aureus [3]) [µM] | MIC (Staphylococcus aureus [4]) [µM] | MIC (Acinetobacter baumannii [5]) [nM] | MIC (Acinetobacter baumannii [6]) [µM] | Activity (Staphylococcus aureus [7]) | Activity (Staphylococcus aureus [8]) | diameter of the inhibition zone (DIZ) (Acinetobacter baumannii [9]) [mm] | diameter of the inhibition zone (DIZ) (Acinetobacter baumannii [10]) [mm] | Activity (Staphylococcus aureus [11]) | Activity (Staphylococcus aureus [12]) | Activity (Acinetobacter baumannii [13]) | Activity (Acinetobacter baumannii [14]) |
| --- | --- | --- | --- | --- | --- | --- | --- | --- | --- | --- | --- | --- | --- | --- | --- | --- | --- | --- | --- |
| O=C(CCC(=O)N(CCCCNC(=O)c1cccc(O)c1O)CCCNC(=O)c1cccc(O)c1O)NCCCCCN(O)C(=O)CCC(=O)N1CCN(c2cc3c(cc2F)c(=O)c(C(=O)O)cn3C2CC2)CC1 | > 128 | > 128 | > 128 | > 128 | > 128 | > 128 | > 128 |  |  |  |  |  |  |  |  |  |  |  |  |
| O=C(CCC(=O)N(CCCCNC(=O)c1cccc(O)c1O)CCCNC(=O)c1cccc(O)c1O)NCCCCCN(O)C(=O)CCC(=O)N[C@H](C(=O)N[C@@H]1C(=O)N2C(C(=O)O)=C(Cl)CC[C@H]12)c1ccccc1 | 8 (≈ 8.4 µg/mL) | > 128 | 32 (≈ 33.6 µg/mL) | > 128 | > 128 | 0.125 (≈ 0.131 µg/mL) | > 128 | 32 (≈ 33.6 µg/mL) | 64 (≈ 67.2 µg/mL) | 7.8 (≈ 0.00819 µg/mL) | 0.5 (≈ 0.525 µg/mL) | Active | Active | 16.2 | 20.6 | Active | Active | inactive | inactive |
| O=C(O)CCC(=O)N(O)CCCCCNC(=O)CCC(=O)N(CCCCNC(=O)c1cccc(O)c1O)CCCNC(=O)c1cccc(O)c1O | > 128 | > 128 | > 128 | > 128 | > 128 | > 128 | > 128 |  |  |  |  |  |  |  |  |  |  |  |  |
| N[C@@H](C(=O)N[C@@H]1C(=O)N2C(C(=O)O)=C(Cl)CC[C@H]12)c1ccccc1 [LORACARBEF ANHYDROUS] | 2 (≈ 0.7 µg/mL) | > 128 | 1 (≈ 0.35 µg/mL) | 32 (≈ 11.2 µg/mL) | 128 (≈ 44.8 µg/mL) | > 128 | > 128 |  |  |  |  |  |  |  |  |  |  |  |  |
| O=C(O)c1cn(C2CC2)c2cc(N3CCNCC3)c(F)cc2c1=O [CIPROFLOXACIN] | < 0.015 | < 0.015 | 0.5 (≈ 0.166 µg/mL) | 8 (≈ 2.65 µg/mL) | 0.25 (≈ 0.0828 µg/mL) | 0.25 (≈ 0.0828 µg/mL) | 0.125 (≈ 0.0414 µg/mL) |  |  |  |  |  |  |  |  |  |  |  |  |
